“Also recorded” adds a separate entry of the source. Where two headings read alike, the source gives them in different places.
Experiments:
Vero cells = assay: Host Vero cell toxicity counter-read of the amastigote assay; type: cell-based
In short: (§1)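 Intracellular T. cruzi amastigotes cultured in Vero host cells, with the host Vero cells read in parallel. pEC50 is the mean of independent EC50 determinations: three or more ± standard deviation, or for some compounds two ± range.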

T. cruzi amastigotes = assay: Intracellular T. cruzi amastigote assay in Vero cells; type: cell-based, Trypanosoma cruzi; conditions: for EC50: Trypanosoma cruzi, Vero; for Tc pEC50: T. cruzi amastigote cultures in Vero cells, mean of three or more EC50 determinations ± standard deviation
In short: as §1

[1] = Intrinsic clearance in mouse liver microsomes; type: in vitro ADME; conditions: result in words
T. cruzi = T. cruzi cytostatic/cytocidal assay; type: cell-based, Trypanosoma cruzi; conditions: cytocidal versus cytostatic behaviour
TcCYP51 = TcCYP51 (Trypanosoma cruzi, UniProt Q7Z1V1); assay: TcCYP51 counter-screen; type: biochemical, T. cruzi; conditions: for TcCYP51 inhibition: result in words
TcCYP51, sequence (Q7Z1V1 whole entry): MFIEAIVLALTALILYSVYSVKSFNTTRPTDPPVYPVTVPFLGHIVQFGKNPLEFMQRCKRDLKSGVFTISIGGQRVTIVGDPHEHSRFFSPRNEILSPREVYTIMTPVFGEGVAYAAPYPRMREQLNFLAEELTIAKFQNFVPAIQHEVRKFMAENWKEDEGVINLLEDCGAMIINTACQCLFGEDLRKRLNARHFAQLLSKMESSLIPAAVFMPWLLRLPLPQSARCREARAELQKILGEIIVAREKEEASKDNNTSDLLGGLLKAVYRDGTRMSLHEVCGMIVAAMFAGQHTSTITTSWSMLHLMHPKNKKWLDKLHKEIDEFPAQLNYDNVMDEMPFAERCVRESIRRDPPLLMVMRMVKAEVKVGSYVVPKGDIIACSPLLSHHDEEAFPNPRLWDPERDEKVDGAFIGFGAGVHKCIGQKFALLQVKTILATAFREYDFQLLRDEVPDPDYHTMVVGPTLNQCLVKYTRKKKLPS

[2] = host Vero cells, mean of three or more EC50 determinations ± standard deviation

| SMILES | Cytocidal (T. cruzi) | TcCYP51 inhibition (TcCYP51) | EC50 (T. cruzi amastigotes; read-out: Tc pEC50 (converted)) [nM] | further results |
| --- | --- | --- | --- | --- |
| COc1cc(OC)cc(C(=O)Nc2ccc(Nc3nc(C)cc(N(C)C)n3)cc2)c1 [Compound 1] | cytocidal behavior | – | – | Vero pEC50 (Vero cells; Table 2: host Vero cells, mean of two EC50 determinations ± range (1, 4b: ± standard deviation from > 2 determinations)): 5.2 ± 0.3; EC50 (T. cruzi amastigotes; read-out: pEC50 against T. cruzi parasites (converted)): 126 nM; stability in mouse liver microsomes (MLM) [1]: stable; EC50 (TcCYP51): > 10000 nM |
| COc1cc(Nc2nc(C)cc(N(C)C)n2)ccc1F [Compound 4d] | cytocidal | did not inhibit TcCYP51 | – | Vero pEC50 (Vero cells; [2]): 4.5 ± 0.1; Tc pEC50 (T. cruzi amastigotes): 6.4 ± 0.3 |
| Cc1cc(N(C)C)nc(Nc2ccc(C(=O)N3CCCCC3)cc2)n1 [Compound 5a] | – | – | 2000 | toxicity against the host cells (Vero cells; at the top concentration tested (50 μM)): no toxicity |
| Cc1cc(N(C)C)nc(NCc2ccccc2)n1 [Compound 6a] | cytocidal | did not inhibit TcCYP51 | 3160 | Vero pEC50 (Vero cells; [2]): < 4.3; Tc pEC50 (T. cruzi amastigotes): 5.5 ± 0.3 |
| Cc1cc(N(C)C)nc(NC2CCN(C(=O)Cc3ccc(F)cc3F)CC2)n1 [Compound 6e] | – | – | 3160 | – |
| COc1cc(OC)cc(C(=O)N[C@H]2CC[C@H](Nc3nc(C)cc(N(C)C)n3)CC2)c1 [Compound 8b] | cytocidal | no activity versus TcCYP51 | – | – |
| COc1cc(Nc2nc(C)cc(N3CCCC3)n2)ccc1F [Compound 13b] | – | – | 316 | – |
| COc1cc(Nc2cc(C)nc(NCc3ccccc3)n2)ccc1F [Compound 17c] | cytostatic behavior; also recorded: no longer cytocidal | – | 79.4 | – |
| COc1cc(Nc2nc(C(C)C)cc(N(C)C)n2)ccc1F [Compound 18c] | – | – | 2000 | – |
| COc1cc(Nc2nc(C(=O)N3CCCC3)cc(N(C)C)n2)ccc1F [Compound 18e] | – | – | 31600 | – |
